# Ec RNAP inh: E. coli RNAP inhibitors, biochemical | E. coli RNA polymerase, fluorescence transcription assay | inhibition, %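 (tested at 10 µM)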 | 0.2% of 62,000 active; in the data active means inhibition above about 20%;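 further: 0% = enzyme without compound and 100% = no enzyme blank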
# Target sequence (P0A8V2 whole entry, looked up): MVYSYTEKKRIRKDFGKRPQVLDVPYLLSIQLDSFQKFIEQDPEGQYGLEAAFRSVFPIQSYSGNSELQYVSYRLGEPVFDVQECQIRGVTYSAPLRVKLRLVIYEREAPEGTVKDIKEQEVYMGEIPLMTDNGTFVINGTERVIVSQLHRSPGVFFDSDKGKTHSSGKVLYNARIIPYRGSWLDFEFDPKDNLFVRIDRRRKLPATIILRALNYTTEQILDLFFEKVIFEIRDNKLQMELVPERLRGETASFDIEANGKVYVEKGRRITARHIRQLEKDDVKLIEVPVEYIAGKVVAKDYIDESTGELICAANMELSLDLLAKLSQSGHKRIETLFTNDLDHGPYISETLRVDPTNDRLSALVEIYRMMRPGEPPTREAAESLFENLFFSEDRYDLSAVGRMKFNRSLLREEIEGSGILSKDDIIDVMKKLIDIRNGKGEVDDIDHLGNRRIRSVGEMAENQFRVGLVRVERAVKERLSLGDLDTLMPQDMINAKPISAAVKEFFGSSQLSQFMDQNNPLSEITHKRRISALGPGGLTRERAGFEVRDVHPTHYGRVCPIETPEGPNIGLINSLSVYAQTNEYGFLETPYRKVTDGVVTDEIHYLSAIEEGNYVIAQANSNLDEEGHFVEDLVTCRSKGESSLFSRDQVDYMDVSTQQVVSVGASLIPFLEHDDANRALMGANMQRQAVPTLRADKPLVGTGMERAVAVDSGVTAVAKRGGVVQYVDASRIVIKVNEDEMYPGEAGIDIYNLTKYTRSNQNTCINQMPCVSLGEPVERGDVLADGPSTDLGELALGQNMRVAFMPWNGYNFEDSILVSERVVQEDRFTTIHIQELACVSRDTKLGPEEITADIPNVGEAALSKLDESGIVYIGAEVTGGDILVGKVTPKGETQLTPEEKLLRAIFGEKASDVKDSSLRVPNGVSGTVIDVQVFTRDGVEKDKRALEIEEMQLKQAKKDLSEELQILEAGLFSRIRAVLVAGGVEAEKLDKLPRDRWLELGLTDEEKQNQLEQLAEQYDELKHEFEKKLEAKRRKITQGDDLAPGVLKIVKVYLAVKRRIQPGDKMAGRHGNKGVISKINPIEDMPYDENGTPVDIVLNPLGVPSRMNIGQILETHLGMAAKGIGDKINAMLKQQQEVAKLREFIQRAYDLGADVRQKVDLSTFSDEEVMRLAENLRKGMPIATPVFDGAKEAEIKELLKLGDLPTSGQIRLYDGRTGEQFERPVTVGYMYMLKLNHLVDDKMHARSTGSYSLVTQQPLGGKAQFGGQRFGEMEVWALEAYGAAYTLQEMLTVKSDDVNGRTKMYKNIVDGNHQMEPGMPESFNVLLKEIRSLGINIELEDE
# DAT uptake mod: changed hDAT dopamine uptake under cocaine IC80, either direction, primary screen, cocaine antagonist project, cell-based, LLC-PK1 hDAT, [14C]-dopamine uptake, MLSMR; AID 449768, 2010; B-score at 10 µM; 1.3% of 110,000 active; Sodium-dependent dopamine transporter (Homo sapiens), Q01959; LLC-PK1 hDAT cells, [14C]-dopamine uptake with cocaine IC80; actives deviate in either direction;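 active means Z score or B-score, a plate-position-corrected score, falls beyond the plate's 99.7% confidence bounds, in either direction; inactive means both scores lie inside the 99.7% bounds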;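 further: scored against the spread of the other compound wells on the same plate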
# D1 mod: D1 CRE-luciferase signal change, two-sided – cell-based, HEK293 D1, dopamine EC30, D1 allosteric modulator project, primary screen; D(1A) dopamine receptor (Homo sapiens), P21728; dopamine EC30 potentiation; actives deviate in either direction; B-score at 10 µM; 5.9% of 58,000 active; AID 641, 2007;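 active means luminescence count or its row- and column-corrected plate score outside the 99.7% band of the plate's sample wells, on either side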
# HEK293 NFkB inh: inhibitors of PMA/ionomycin-induced NF-kB reporter, primary screen, antigen receptor NF-kB inhibitor project, cell-based, HEK-293 luciferase reporter, luminescence | 0.21% of 62,000 active | HEK-293 NF-kB luciferase reporter | inhibition, % at 3 µM | AID 465, 2006;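 active means inhibition above the mean of all tested compounds plus 3 SD, cut at about 40% in these data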;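 further: 0% = stimulated DMSO wells and 100% = 10 µM reference inhibitor 5653914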
#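 Signal: luciferase luminescence; Material: HEK-293 cells with stable firefly luciferase reporter driven by four HIV NF-kB elements; Probe or stimulus: PMA with ionomycin; Replication: tested once; Times: 1 h compound pretreatment, then 16 h stimulation at 37 °C, 5% CO2; Benchmarks: DMSO and 10 µM reference inhibitor; Evaluation: per-plate % inhibition versus controls.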
# AP ELISA ortho: alternative complement pathway inhibitors, primary screen, biochemical, ELISA, human serum, orthogonally pooled compounds. LPS-coated ELISA, C3 deposition; tested in compound mixtures. inhibition, % at 5 µM. 0.08% of 62,000 active;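 active means inhibition above 30% in each of the two pooled mixtures holding the compound, so the lower value exceeds 30%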;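 further: 0% = serum in Mg-EGTA without compound and 100% = EDTA serum blank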
#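 Medium: diluted human serum in Mg2+-EGTA GVB++. Assay system: human serum complement alternative pathway, C3 deposition onto LPS. Also added: Plate-bound LPS. Technique: Anti-C3 ELISA, OD 450 nm. Measure: percent inhibition. Incubation: 1 h at 37 °C. Dosing: 5 µM each compound, pools of ten, 50 µM per pool.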
# D1 PAM confirm: D1 receptor positive allosteric modulators, retest, confirmation, cell-based, HEK293 D1, CRE-luciferase, duplicate | AID 642, 2007 | luminescence at 10 µM | dopamine EC30 potentiation; active compounds read high | 88% of 2,200 active | shares compounds with D1 mod;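 active means luminescence in either of two replicates above the same-plate mean plus 3 SD of the low-dose dopamine control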
# D1 no dopamine: D1 receptor agonism without dopamine, confirmation, mechanism study for D1 allosteric modulator project, cell-based, HEK293 D1, CRE-luciferase, secondary assay 1; shares compounds with D1 mod; luminescence, no dopamine; active compounds read high; luminescence at 10 µM; 0.8% of 1,900 active; AID 646, 2007; in the data active means luminescence above about 3900
# Isoprot counter: counter-screen for D1 modulators: isoproterenol response in HEK293 cells; shares compounds with D1 mod; HEK293 D1 CRE-luciferase, isoproterenol EC30 counter-screen; calls only at 10 µM; 63% of 2,200 active;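 active means luminescence in either replicate above plate mean of wells with a partly effective reference agonist dose plus 3 SD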;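 further: isoproterenol raises cAMP through native beta-adrenoceptor Gs so signal bypasses D1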
# Active calls of the source: *; i = inactive; · = no result shown; + = active, no number. Shown is part of a subset that was picked to be rich in hits.
SMILES,Ec RNAP inh,DAT uptake mod,D1 mod,HEK293 NFkB inh,AP ELISA ortho,D1 PAM confirm,D1 no dopamine,Isoprot counter
CCC(=O)N1CCC2(CC1)Oc1ccc(Cl)cc1C(=O)C21CC(c2ccc(Cl)cc2)=NO1 (stereo unspecified),·,-0.017,·,·,·,·,·,·
COc1cccc(N2C(=O)C3ON(c4ccccc4)C(c4cccs4)C3C2=O)c1 (stereo unspecified),7,2,15*,17,24,6168*,1676,i
COc1ccc(NC(=O)c2sc(SC)nc2N)cc1,8,0.8,15*,-36,0,19600*,1536,+
CCC(C)n1cnc2c(c1=O)c1nc3ccccc3nc1n2Cc1ccc2c(c1)OCO2 (stereo unspecified),0,4.1*,9.8*,11,12,14800*,1636,+
CN1CCN(c2nc(-c3ccccc3)c3cc(Cl)ccc3n2)CC1,-2,0.88,5*,-2,2,11380*,1508,i
COc1ccc(OC)c2c1sc(=NC(=O)c1ccco1)n2C,6,1.1,3.2*,0,17,13568*,1564,+
COc1ccc(NC(=O)c2nc[nH]c2C(=O)N[C@@H](C)c2ccccc2)cc1,·,2.7,·,·,·,·,·,·
Fc1cccc(Cl)c1-c1nnc2ccc(N3CCOCC3)nn12,11,-0.64,16*,6,8,10924*,1424,+
Cc1cc(C)n2c3c(c(C#N)c2n1)CCCC3,-3,-0.44,2.9*,12,-2,9512*,1860,i
Cc1cc2oc(=O)cc(CSc3nc(N)cc(N)n3)c2cc1C,·,-0.072,·,·,·,·,·,·
CC1=CC(C)(C)Nc2ccc(OC(=O)C(C)N3C(=O)c4ccccc4C3=O)cc21 (stereo unspecified),·,-0.029,·,·,·,·,·,·
O=C(COc1cccc2ccccc12)N1c2ccccc2CCc2ccccc21,·,2.3,·,·,·,·,·,·
COc1ccc(Cc2nnc(NC(=O)c3c(-c4ccccc4)noc3C)s2)cc1,5,2,3.3*,5,2,6196*,1588,i
Cc1ccc(C2CC(c3ccco3)n3ncnc3N2)cc1 (stereo unspecified),5,-0.073,·,·,10,·,·,·
Cc1ccc(C(=O)NNC(=O)CSc2nnc3c(n2)[nH]c2ccc(F)cc23)cc1,·,-0.028,·,·,·,·,·,·
COc1cc(/C=C/C(=O)O)ccc1O,·,0.051,·,·,·,·,·,·
COCCn1c(SCCCc2ccccc2)nc2c1c(=O)[nH]c(=O)n2C,9,-0.03,1.8,8,8,·,·,·
Cc1cc(N2CCN(S(=O)(=O)c3ccc4c(c3)OCCO4)CC2)n2ncnc2n1,2,0.46,4.1*,-2,12,6428*,1504,i
Cc1cc(O)c(C=Nc2cccc(Cl)c2)c(=O)o1,9,0.63,3.8*,3,16,8536*,1512,i
CCOC(=O)c1ccc(Oc2nc(NC)nc(SC)n2)cc1,6,0.46,8*,9,-11,17796*,1848,i
CC1(C(=O)N(CC(=O)NC2CCCC2)Cc2ccco2)CC(=O)N=C2C=CC=CN21 (stereo unspecified),-2,-0.68,·,-2,19,·,·,·
CCOC(=O)c1cc(CC)sc1NC(=O)C(c1ccccc1)c1ccccc1,·,0.92,·,·,·,·,·,·
COc1ccc(N2CCN(CCNC(=O)CCCn3c(=O)[nH]c4cc(Cl)ccc4c3=O)CC2)cc1,5,-1.1,-2,8,7,·,·,·
Cc1ccc(-c2c(C)sc(=NC(=O)c3ccco3)n2C)cc1,·,-0.13,·,·,·,·,·,·
O=C(O)[C@H]1CCCC[C@H]1C(=O)NCCc1ccccc1,·,1.1,·,·,·,·,·,·
SMILES,Ec RNAP inh,DAT uptake mod,D1 mod,HEK293 NFkB inh,AP ELISA ortho,D1 PAM confirm,D1 no dopamine,Isoprot counter
COc1ccccc1NC(=O)CC1Nc2ccccc2NC1=O (stereo unspecified),5,0.18,3.7*,11,10,6444*,1504,i
CCNc1nc(SCC(=O)OC)nc(N2CCOCC2)n1,5,-0.83,6.4*,14,6,18868*,1512,+
CCOC(=O)NC(=O)CN1C(=O)NC(C)(c2ccccc2)C1=O (stereo unspecified),2,-0.6,4.4*,7,16,5048,704,i
CCOC(=O)NCCc1ccc(OC)cc1,1,-0.68,3.8*,-6,9,8468*,1752,i
COc1ccc(C2N(c3ccccn3)C(=O)C3CCCN32)c(OC)c1 (stereo unspecified),8,-1,-0.11,-3,0,·,·,·
Cc1cc(O)c(/C=N/Nc2ccccc2)c(=O)o1,·,-0.39,·,·,·,·,·,·
Cc1cc(-c2cccs2)c2c(n1)sc1c(=O)[nH]c(=O)[nH]c12,8,0.52,9.9*,-13,-10,13116*,1580,i
O=C(c1cccc(-c2nnc(-c3ccccc3)o2)c1)N1CCCCC1,5,1.5,7.9*,-29,10,12576*,1552,+
COC(=O)Cc1cc(=O)n2[nH]c(C(F)(F)F)nc2n1,·,-0.047,·,·,·,·,·,·
Cc1cc(C(=O)Nc2ccc(S(=O)(=O)Nc3nccs3)cc2)c(C)o1,·,-0.48,8.4*,14,16,16172*,1476,+
CCOc1ccccc1OCc1nn2c(COc3ccccc3)nnc2s1,-4,0.3,0.021,20,28,·,·,·
N#CCSc1nc2cc(C(=O)N3CCC(C(N)=O)CC3)ccc2c2nc3ccccc3n12,3,0.29,10*,15,16,12528*,1880,+
N#CCCSc1ncnc2c1oc1ccccc12,11,-0.25,5.4*,2,-2,14144*,1812,+
Cc1cc(F)ccc1S(=O)(=O)Nc1c(C)n(C)n(-c2ccccc2)c1=O,0,0.89,5*,8,28,5280,1740,i
O=C(NCc1ccccc1Cl)C1CCCN(S(=O)(=O)c2cccc3nsnc23)C1 (stereo unspecified),·,0.87,·,·,·,·,·,·
COc1ccc(S(=O)(=O)N2CCc3ccccc3C2)cc1OC,·,-0.51,·,·,·,·,·,·
